Entries after “also recorded” stand apart in the source; their conditions may differ.
Legend:
human 5-HTR4b = human 5-HTR4b (Homo sapiens, UniProt Q13639); experiment: Luciferase-based 5-HTR4b assay in yeast; type: cell-based; conditions: for confirmation as 5-HTR4b ligand by dose response curves: 5-HTR4b assay strain vs control strain with blank plasmid in lieu of 5-HTR4b; for anti-infection library screening result (Z-score): 403-member library; for anti-infection library screening result (Z-score) / natural products library screening result (Z-score normalized to serotonin): singlets; for natural products library screening result (Z-score normalized to serotonin): 803-member library
human 5-HTR4b, sequence (Q13639 whole entry): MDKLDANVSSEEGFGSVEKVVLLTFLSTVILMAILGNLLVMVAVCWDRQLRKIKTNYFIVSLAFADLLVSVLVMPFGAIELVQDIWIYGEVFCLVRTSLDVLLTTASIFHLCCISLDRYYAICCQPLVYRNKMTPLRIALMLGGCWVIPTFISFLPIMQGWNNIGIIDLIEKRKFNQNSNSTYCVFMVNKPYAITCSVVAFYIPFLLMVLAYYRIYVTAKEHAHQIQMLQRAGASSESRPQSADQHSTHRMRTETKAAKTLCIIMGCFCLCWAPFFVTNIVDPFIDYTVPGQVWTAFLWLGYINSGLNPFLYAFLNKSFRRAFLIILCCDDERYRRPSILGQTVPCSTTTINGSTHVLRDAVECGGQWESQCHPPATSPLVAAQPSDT

yeast (PPY1808) = experiment: Toxicity assessment in yeast; type: cell-based, Saccharomyces cerevisiae; conditions: yeast incubated 2.5 h, 0, 10 μM, 100 μM
[1] = test system: human colon epithelial cells (Caco-2); experiment: Colon cell wound healing scratch assay; type: cell-based; conditions: Caco-2 scratch assay, 10 μM, 48 h, vs PBS control
[2] = test system: human colon epithelial cells (Caco-2); experiment: Cell migration assay; type: cell-based; conditions: Caco-2, 10 μM, 48 h, vs PBS control
How it was run: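 Caco-2 cells grown at 37 °C, 5% CO2 in high-glucose DMEM with 10% FBS and 1% penicillin-streptomycin. Cells at (1–2) × 10^5 cells/mL were seeded into both wells of culture inserts and left overnight to attach. Inserts were then removed and cells washed twice with PBS. […] Imaged at 0, 24 and 48 h, and the cell-free zone was measured.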

SMILES	confirmation as 5-HTR4b ligand by dose response curves (human 5-HTR4b)	natural products library screening result (Z-score normalized to serotonin) (human 5-HTR4b; 10 μM)	also measured
O=C(Nc1ccc(O)cc1)c1ccccc1O [osalmid]	could not confirm	–	anti-infection library screening result (Z-score) (human 5-HTR4b; 1 μM): hits
CCOc1ccc2nc3cc(N)ccc3c(N)c2c1 [ethacridine]	–	–	toxicity to yeast (yeast (PPY1808)): toxic at high concentrations; anti-infection library screening result (Z-score) (human 5-HTR4b; 10 μM): hits; wound healing [1]: did not result in a significant increase; cell motility (cell migration) [2]: did not result in a significant increase
CC[n+]1c(-c2ccccc2)c2cc(N)ccc2c2ccc(N)cc21 [ethidium bromide]	could not confirm	–	anti-infection library screening result (Z-score) (human 5-HTR4b; 10 μM): hits
Nc1ccc2cc3ccc(N)cc3nc2c1 [proflavine]	–	–	toxicity to yeast (yeast (PPY1808)): toxic at high concentrations; anti-infection library screening result (Z-score) (human 5-HTR4b; 10 μM): hits; wound healing [1]: did not result in a significant increase; cell motility (cell migration) [2]: did not result in a significant increase
CN[C@@H]1[C@@H](O)[C@@H](O[C@@H]2[C@@H](O)[C@H](O[C@H]3O[C@H](CN)[C@@H](O)[C@H](O)[C@H]3O)[C@@H](N)C[C@H]2NC(=O)[C@@H](O)CN)OC[C@]1(C)O [isepamicin]	could not confirm	–	anti-infection library screening result (Z-score) (human 5-HTR4b; 1 μM): hits
NCCc1c[nH]c2ccccc12 [tryptamine]	confirmed	hits	–
NCCc1c[nH]c2ccc(O)cc12 [serotonin]	–	hits	signal increase after activation (human 5-HTR4b; pH = 7, 100 mg/L serotonin, 2 h ligand incubation, 30 min luciferase substrate incubation): 38 fold
O=c1c(-c2ccc(O)cc2)coc2cc(O[C@@H]3O[C@H](CO)[C@@H](O)[C@H](O)[C@H]3O)cc(O)c12 [genistin]	could not confirm	hits	–
CCn1cc(C(=O)O)c(=O)c2ccc(C)nc21 [nalidixic acid]	could not confirm	hits	–
O=C(CC1NCCCC1O)Cn1cnc2cc(Br)c(Cl)cc2c1=O (centres unmarked) [halofuginone]	–	hits	wound healing [1]: statistically significant increase in wound healing (P < 0.05); also recorded: statistically significantly different than the PBS control (P < 0.05); cell motility (cell migration) [2]: results only in increased wound healing
N[C@@H](Cc1c[nH]c2ccc(O)cc12)C(=O)O [L-5-HTP, L-5-hydroxytryptophan]	–	hits	–
CN(C)CCc1ccc(O)cc1 [hordenine]	–	hits	anti-infection library screening result (Z-score) (human 5-HTR4b; 10 μM): hits; wound healing [1]: statistically significant increase in wound healing (P < 0.05); also recorded: statistically significantly different than the PBS control (P < 0.05); cell motility (cell migration) [2]: significantly (P < 0.01) increase cell motility; also recorded: statistically significantly different than the PBS control (P < 0.01)
O=C(O)CCCc1c[nH]c2ccccc12 [3-indolebutyric acid]	could not confirm	hits	–
NC(Cc1c[nH]c2ccc(O)cc12)C(=O)O [5-HTP, D/L-5-hydroxytryptophan]	confirmed	hits	–
CC1(C)C2CCC1(C)C(O)C2 (centres unmarked) [borneol]	could not confirm	–	anti-infection library screening result (Z-score) (human 5-HTR4b; 1 μM): hits
O=c1c2cc(O[C@@H]3O[C@H](CO)[C@@H](O)[C@H](O)[C@H]3O)c(O)cc2oc2cc(O)c([C@@H]3O[C@H](CO)[C@@H](O)[C@H](O)[C@H]3O)c(O)c12 [neomangiferin]	could not confirm	hits	–
O=c1cc(-c2ccccc2)oc2cc(O)c(O)c(O)c12 [baicalein]	could not confirm	hits	–
Cc1nc(Nc2ccc(F)cc2)nc(N2CCc3ccccc3C2C)c1C (centres unmarked) [revaprazan]	–	–	toxicity to yeast (yeast (PPY1808)): toxic at high concentrations; anti-infection library screening result (Z-score) (human 5-HTR4b; 1 μM): hits; wound healing [1]: statistically significant increase in wound healing (P < 0.05); also recorded: statistically significantly different than the PBS control (P < 0.05); cell motility (cell migration) [2]: statistically significantly different than the PBS control (P < 0.01); cell motility (cell migration) ([2]; listed as Revaprazan): significantly (P < 0.01) increase cell motility
COc1ccc(-c2oc3c(CC=C(C)C)c(O)cc(O)c3c(=O)c2O[C@@H]2O[C@@H](C)[C@H](O)[C@@H](O)[C@H]2O)cc1 [baohuoside I]	could not confirm	hits	–

— article PMC6929040 (ACS Synthetic Biology, 2019)
